The values that follow come from ChEMBL document CHEMBL3352255, “Tailor-made fluorescent trilobolide to study its biological relevance” (J Med Chem, 2014).

The term IC50 denotes the concentration needed to halve the response being measured. A high value points to weaker potency.

Active and inactive are the calls of the source. No cut-off for these calls is given here.

Series [1] in a line: Cellular uptake in human MIAPaCa2 cells at 1 uM after 20 mins by fluorescence microscopy. Particulars: mia paca-2, 20 min. The class given is ADME, cell-based. The method in brief:
(§1)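 Uptake into living cells was followed by fluorescence microscopy at 10, 20 and 40 min and at 1, 3, 5 and 24 h. Green-emitting Bodipy conjugates were given at 1 μM. A Bodipy dye-only stain served as control for dye-driven localisation.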

The test system of a further series is MCF7. The series can be described thus: Cytotoxicity against human MCF7 cells after 72 hrs by WST-1 assay. The class given is functional, cell-based. The settings on record: MCF7, 72 h. The method in brief: (§2)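 Dark cytotoxicity (no light exposure) by WST-1 tetrazolium-to-formazan conversion reflecting metabolic activity; compounds tested at concentrations up to 50 μM for 24, 48 or 72 h; IC50 taken as concentration giving 50% inhibition of cell viability.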
In general terms: Tetrazolium assays rely on reduction of a dye to a coloured formazan, in cell work by metabolically active cells.

In series [2] the test system is U2OS. The series can be described thus: Cellular uptake in human U2OS cells at 1 uM after 10 to 20 mins by fluorescence microscopy. The class given is ADME, cell-based. The method in brief:
as §1

The next series concerns HeLa. The series can be described thus: Cellular uptake in human HeLa cells at 1 uM after 40 mins to 24 hrs by fluorescence microscopy. The class given is ADME, cell-based. In short, it runs like this:
as §1

The nature of series [3]: Cellular uptake in HEK293T cells at 1 uM after 20 mins by fluorescence microscopy. The class given is ADME, cell-based. Particulars: human, hek-293t. In short, it runs like this:
as §1

Series [4] is described as follows: Cytotoxicity against human MIAPaCa2 cells after 48 hrs by WST-1 assay. The class given is functional, cell-based. The settings on record: MIA PaCa-2, 48 h. The method in brief:
as §2

Series [5] relates to C2C12. The series can be described thus: Cellular uptake in mouse C2C12 cells at 1 uM after 20 mins by fluorescence microscopy. The class given is ADME, cell-based. The settings on record: c2c12, 20 min. In short, it runs like this:
as §1

In a further series the test system is LNCaP. The series can be described thus: Cytotoxicity against human LNCAP cells after 48 hrs by WST-1 assay. The class given is functional, cell-based. The method in brief:
as §2

Series [6] in a line: Cytotoxicity against human PC3 cells after 48 hrs by WST-1 assay. The settings on record: PC-3, 48 h. The class given is functional, cell-based. In short, it runs like this: as §2
The test system of series [7] is C2C12. The series can be described thus: Cytotoxicity against mouse C2C12 cells after 72 hrs by WST-1 assay. Particulars: C2C12, 72 h. The class given is functional, cell-based. The method in brief: as §2
Series [8] is described as follows: Cellular uptake in HEK293T cells at 1 uM after 40 mins to 24 hrs by fluorescence microscopy. The class given is ADME, cell-based. The settings on record: human, hek-293t. The method in brief:
as §1

Series [9] is described as follows: Cellular uptake in human PC3 cells at 1 uM after 20 mins by fluorescence microscopy. The class given is ADME, cell-based. Particulars: pc-3, 20 min. In short, it runs like this:
as §1

Series [10] can be described thus: Cytotoxicity against human MIAPaCa2 cells after 24 hrs by WST-1 assay. The class given is functional, cell-based. The settings on record: MIA PaCa-2, 24 h. The method in brief:
as §2

Series [11] concerns U2OS. The series can be described thus: Induction of mitochondria fragmentation in human U2OS cells at 1 uM after 10 to 40 mins by fluorescence microscopy. The class given is functional, cell-based. The method in brief:
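Live cells were treated with 1 μM Bodipy conjugates for at least 40 min and then co-stained with MitoTracker Red FM (100 nM, 10 min). Imaging by fluorescence microscopy assessed colocalisation with the green signal and the state of the mitochondrial network.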

A further series deals with A549. The series can be described thus: Cellular uptake in human A549 cells at 1 uM after 40 mins to 24 hrs by fluorescence microscopy. The class given is ADME, cell-based. Particulars: a549, 1 µM. In short, it runs like this: as §1
Series [12] has as its system C2C12. The series can be described thus: Cellular uptake in mouse C2C12 cells at 1 uM after 40 mins to 24 hrs by fluorescence microscopy. The class given is ADME, cell-based. Particulars: c2c12, 1 µM. The method in brief:
as §1

In series [13] the test system is U2OS. The series can be described thus: Cellular uptake in human U2OS cells at 2 uM after 0.5 to 24 hrs by fluorescence microscopy. The class given is ADME, cell-based. In short, it runs like this: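 U-2 OS live cells were imaged by fluorescence microscopy across a range of conjugate concentrations and time points from 0.5 to 24 h. The intracellular signal plateau was then assessed.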

The nature of series [14]: Cytotoxicity against rat peritoneal cells assessed as reduction in cell viability at 40 uM after 24 hrs by WST-1 assay.
Another series is filed under the species Rattus norvegicus. The series can be described thus: Induction of TNFalpha production in rat peritoneal cells at 10 uM after 24 hrs using by ELISA. The class given is functional, cell-based. In short, it runs like this:
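Rat peritoneal cells exposed to compounds at 10 μM for 24 h; secreted TNF-α quantified by ELISA; LPS (1000 pg·mL−1) and parent trilobolide (1 μM) as positive controls; mean ± SEM of two independent experiments, n = 4, compared with untreated cells.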
For orientation: In an ELISA, binding on a coated surface is turned into a signal by an enzyme label.

On to `C/C=C(/C)C(=O)O[C@@H]1C[C@H]2C(=C1C)[C@@H]1OC(=O)[C@@](C)(O)[C@@]1(O)[C@@H](OC(=O)CCCCn1cc(COc3ccc(C4=C5C=CC=[N+]5[B-](F)(F)n5cccc54)cc3)nn1)C[C@]2(C)OC(C)=O`, for which the Drug uptake entry (in series [1]; with U2OS [2]; in the series on HeLa; in series [3]; in the series with C2C12 [5]; in series [8]) was “Active” each time. The Drug uptake entry (in series [9]; in the series on A549; in the series with C2C12 [12]; with U2OS [13]) was “Active” each time. Further, the IC50 with MCF7 was 10.8 µM; in series [4] it was 43.5 µM; with LNCaP, 9.7 µM; in [6], 4.6 µM; with C2C12 [7] it was 15.1 µM; in [10], > 50 µM. In the series with U2OS [11], the outcome was Active.
Consider `C/C=C(/C)C(=O)O[C@@H]1C[C@H]2C(=C1C)[C@@H]1OC(=O)[C@@](C)(O)[C@@]1(O)[C@@H](OC(=O)CCOCCOCCOCCOCCn1cc(COc3ccc(C4=C5C=CC=[N+]5[B-](F)(F)n5cccc54)cc3)nn1)C[C@]2(C)OC(C)=O`, for which the Drug uptake entry (in [1]; in the series with U2OS [2]; in series [3]; in the series with C2C12 [5]; in series [9]; in the series on U2OS [13]) was “Active” each time. The IC50 in the series with MCF7 is 6 µM; in series [4], 9.9 µM; in the series on LNCaP, 0.4 µM; in series [6], 3.1 µM; with C2C12 [7] it was 14.3 µM; in [10], > 50 µM. Besides, in [14], the Activity entry was “Non-toxic”. The outcome in the series filed under Rattus norvegicus and in the series on U2OS [11] was Active.
